{"source": "ChEMBL document CHEMBL1125611", "about": "“Synthesis and biological evaluation of a series of 1,1-dichloro-2,2,3-triarylcyclopropanes as pure antiestrogens” (1991)", "key": {"[1]": {"species_on_record": "Mus musculus", "assay": "Ability to antagonize uterine weight gain in immature mice, at a dose of 150 ug; Activity is expressed as anti-uterotrophic % reduction", "format": "functional", "parameters": "scale not given: the % may be the effect or the level left", "method_in_brief": "(§1)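 Immature (17-19 days, 8-10 g) female Swiss-Webster mice, groups of six. Daily sc injections in the nape for 3 consecutive days. Estradiol in sesame oil (0.1 µg/mL, 0.1 mL; total 0.03 µg) plus 0.05 mL test compound in isopropyl myristate, given at separate sites. Vehicle and estradiol-only controls. Uteri cleaned, blotted and weighed 24 h after the last dose. % reduction of the estradiol-induced weight gain.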"}, "[2]": {"target": "T1, Estrogen receptor (Mus musculus) (UniProt O08537+P19785)", "T1 sequence (O08537 whole entry, looked up)": "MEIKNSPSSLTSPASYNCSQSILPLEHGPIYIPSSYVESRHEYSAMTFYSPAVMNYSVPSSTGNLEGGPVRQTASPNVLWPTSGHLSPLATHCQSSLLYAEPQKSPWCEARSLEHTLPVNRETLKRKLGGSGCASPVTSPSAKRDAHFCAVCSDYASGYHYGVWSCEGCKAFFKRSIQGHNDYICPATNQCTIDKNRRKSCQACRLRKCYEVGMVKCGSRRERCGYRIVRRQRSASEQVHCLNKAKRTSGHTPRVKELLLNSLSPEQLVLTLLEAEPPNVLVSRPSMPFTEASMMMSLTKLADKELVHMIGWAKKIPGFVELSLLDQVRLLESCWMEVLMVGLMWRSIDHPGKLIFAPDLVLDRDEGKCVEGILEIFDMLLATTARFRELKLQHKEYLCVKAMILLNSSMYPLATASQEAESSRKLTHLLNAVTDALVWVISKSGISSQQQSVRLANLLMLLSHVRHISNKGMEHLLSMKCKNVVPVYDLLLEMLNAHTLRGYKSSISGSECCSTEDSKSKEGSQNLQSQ", "T1 sequence (P19785 whole entry, looked up)": "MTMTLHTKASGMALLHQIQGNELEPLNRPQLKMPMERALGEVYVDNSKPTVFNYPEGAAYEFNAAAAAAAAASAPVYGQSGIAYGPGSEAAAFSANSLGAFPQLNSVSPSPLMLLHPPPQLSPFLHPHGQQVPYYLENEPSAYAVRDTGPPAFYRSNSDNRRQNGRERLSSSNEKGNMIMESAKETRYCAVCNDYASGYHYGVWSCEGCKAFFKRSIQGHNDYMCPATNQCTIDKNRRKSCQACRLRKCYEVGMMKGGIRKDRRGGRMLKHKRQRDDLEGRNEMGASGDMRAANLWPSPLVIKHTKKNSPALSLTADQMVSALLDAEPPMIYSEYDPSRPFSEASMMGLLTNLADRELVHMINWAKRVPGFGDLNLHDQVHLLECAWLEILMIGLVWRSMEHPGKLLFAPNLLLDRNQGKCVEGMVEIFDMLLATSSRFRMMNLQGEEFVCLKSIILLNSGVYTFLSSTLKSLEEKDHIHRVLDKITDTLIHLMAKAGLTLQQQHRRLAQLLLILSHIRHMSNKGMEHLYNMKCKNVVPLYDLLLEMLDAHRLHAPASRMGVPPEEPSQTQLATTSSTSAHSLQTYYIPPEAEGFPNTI", "assay": "Antagonism of estradiol induced uterine weight gain in immature mice at 10 ug; Activity is expressed as anti-uterotrophic % reduction", "format": "functional", "parameters": "scale not given: the % may be the effect or the level left", "method_in_brief": "as §1"}, "[3]": {"species_on_record": "Mus musculus", "assay": "Ability to antagonize uterine weight gain in immature mice, at a dose of 30 ug; Activity is expressed as anti-uterotrophic % reduction", "format": "functional", "parameters": "scale not given: the % may be the effect or the level left", "method_in_brief": "as §1"}, "[4]": {"target": "Estrogen receptor (Homo sapiens) (UniProt Q92731+P03372)", "assay": "Antiproliferative activity against estrogen receptor positive MCF-7 human breast cancer cell line at 10e-9 M", "format": "functional, cell-based", "details": "MCF7", "method_in_brief": "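MCF-7 cells in phenol-red-free RPMI 1640 with 5% calf serum, 2 mM L-glutamine and antibiotics, 37 °C, 5% CO2. Plated at 7.5 × 10⁴ cells/well, then allowed to attach for 2 days. Compound in 11:9 PEG 400–EtOH (final vehicle 0.1%) added on alternate days. Viable cells counted on day 4 by trypan blue exclusion, triplicate. % inhibition versus vehicle control.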"}, "[5]": {"species_on_record": "Mus musculus", "assay": "Ability to antagonize uterine weight gain in immature mice, at a dose of 750 ug; Activity is expressed as anti-uterotrophic % reduction", "format": "functional", "parameters": "scale not given: the % may be the effect or the level left", "method_in_brief": "as §1"}, "[6]": {"target": "T1, Estrogen receptor (Mus musculus)", "assay": "Antagonism of estradiol induced uterine weight gain in immature mice at 4 ug; Activity is expressed as anti-uterotrophic % reduction", "format": "functional", "parameters": "scale not given: the % may be the effect or the level left", "method_in_brief": "as §1"}, "[7]": {"target": "T1, Estrogen receptor (Mus musculus)", "assay": "Antagonism of estradiol induced uterine weight gain in immature mice at 150 ug.(p<0.01)", "format": "functional", "parameters": "scale not given: the % may be the effect or the level left", "method_in_brief": "as §1"}, "[8]": {"target": "T1, Estrogen receptor (Mus musculus)", "assay": "Antagonism of estradiol induced uterine weight gain in immature mice at 750 ug; Activity is expressed as anti-uterotrophic % reduction", "format": "functional", "parameters": "scale not given: the % may be the effect or the level left", "method_in_brief": "as §1"}, "[9]": {"target": "T1, Estrogen receptor (Mus musculus)", "assay": "Antagonism of estradiol induced uterine weight gain in immature mice at 30 ug.", "format": "functional", "parameters": "scale not given: the % may be the effect or the level left", "method_in_brief": "as §1"}, "[10]": {"target": "Estrogen receptor (Rattus norvegicus) (UniProt P06211+Q62986)", "assay": "Relative binding affinity for estrogen receptor in rat uterine cytosol by displacement of [3H]-estradiol", "details": "Uterus", "method_in_brief": "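Uterine cytosol from immature Sprague-Dawley rats (17-19 days) primed with estradiol (0.53 µg sc daily ×3). Competitive displacement of [3H]estradiol, with free ligand removed by dextran-coated charcoal. Parallel incubations with 4 × 10⁻⁶ diethylstilbestrol define nonspecific binding, which is subtracted. RBA relative to estradiol = 100%, by Bliss method, duplicates.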"}, "[11]": {"target": "T1, Estrogen receptor (Mus musculus)", "assay": "Antagonism of estradiol induced uterine weight gain in immature mice at 200 ug; Activity is expressed as anti-uterotrophic % reduction", "format": "functional", "parameters": "scale not given: the % may be the effect or the level left", "method_in_brief": "as §1"}, "[12]": {"target": "T1, Estrogen receptor (Mus musculus)", "assay": "Antagonism of estradiol induced uterine weight gain in immature mice at 800 ug; Activity is expressed as anti-uterotrophic % reduction", "format": "functional", "parameters": "scale not given: the % may be the effect or the level left", "method_in_brief": "as §1"}, "[13]": {"target": "T1, Estrogen receptor (Mus musculus)", "assay": "Antagonism of estradiol induced uterine weight gain in immature mice at 400 ug; Activity is expressed as anti-uterotrophic % reduction", "format": "functional", "parameters": "scale not given: the % may be the effect or the level left", "method_in_brief": "as §1"}}}
{"compound": "CN(C)CCOc1ccc(C2(c3ccccc3)C(c3ccccc3)C2(Cl)Cl)cc1", "note": "(configuration not stated)", "values": [{"measurement": "Activity", "setting": "[1]", "result": 30, "unit": "%"}, {"measurement": "Activity", "setting": "[2]", "result": 10, "unit": "%"}, {"measurement": "Activity", "setting": "[3]", "result": 37, "unit": "%"}, {"measurement": "inhibition", "setting": "[4]", "result": 12.4, "unit": "%"}, {"measurement": "Activity", "setting": "[5]", "result": 18, "unit": "%"}, {"measurement": "Activity", "setting": "[6]", "result": -6, "unit": "%"}]}
{"compound": "Oc1ccc(C2(c3ccccc3)C(c3ccccc3)C2(Cl)Cl)cc1", "note": "(configuration not stated)", "values": [{"measurement": "Activity", "setting": "[1]", "result": 12, "unit": "%"}, {"measurement": "Activity", "setting": "[3]", "result": 23, "unit": "%"}, {"measurement": "Activity", "setting": "[5]", "result": 25, "unit": "%"}]}
{"compound": "COc1ccc(C2(c3ccc(OCc4ccccc4)cc3)C(c3ccccc3)C2(Cl)Cl)cc1", "note": "(configuration not stated)", "values": [{"measurement": "Activity", "setting": "[3]", "result": 37, "unit": "%"}, {"measurement": "inhibition", "setting": "[4]", "result": 31.3, "unit": "%"}, {"measurement": "Activity", "setting": "[7]", "result": 47, "unit": "%"}, {"measurement": "Activity", "setting": "[5]", "result": 22, "unit": "%"}]}
{"compound": "COc1ccc(C2C(Cl)=C(c3ccc(OCc4ccccc4)cc3)c3ccc(OC)cc32)cc1", "note": "(configuration not stated)", "values": [{"measurement": "Activity", "setting": "[1]", "result": 4, "unit": "%"}, {"measurement": "Activity", "setting": "[3]", "result": 14, "unit": "%"}, {"measurement": "Activity", "setting": "[5]", "result": 0, "unit": "%"}]}
{"compound": "COc1ccc(C2C(Cl)=C(c3ccc(O)cc3)c3ccc(OC)cc32)cc1", "note": "(configuration not stated)", "values": [{"measurement": "Activity", "setting": "[1]", "result": 14, "unit": "%"}, {"measurement": "Activity", "setting": "[3]", "result": 3, "unit": "%"}, {"measurement": "Activity", "setting": "[5]", "result": 12, "unit": "%"}]}
{"compound": "COc1ccc(C2C(Cl)(Cl)C2(c2ccc(O)cc2)c2ccc(OC)cc2)cc1", "note": "(configuration not stated)", "values": [{"measurement": "Activity", "setting": "[1]", "result": 10, "unit": "%"}, {"measurement": "Activity", "setting": "[3]", "result": 19, "unit": "%"}, {"measurement": "Activity", "setting": "[5]", "result": 26, "unit": "%"}]}
{"compound": "CCN(CC)CCOc1ccc(C(O)(Cc2ccc(OC)cc2)c2ccccc2)cc1", "note": "(configuration not stated)", "values": [{"measurement": "Activity", "setting": "[8]", "result": 82, "unit": "%"}, {"measurement": "Activity", "setting": "[1]", "result": 30, "unit": "%"}, {"measurement": "Activity", "setting": "[3]", "result": 1, "unit": "%"}]}
{"compound": "COc1ccc(C2(c3ccc(O)cc3)C(c3ccccc3)C2(Cl)Cl)cc1", "note": "(stereo in doubt; 6b)", "values": [{"measurement": "Activity", "setting": "[1]", "result": -7, "unit": "%"}, {"measurement": "Activity", "setting": "[3]", "result": 15, "unit": "%"}, {"measurement": "Activity", "setting": "[5]", "result": 41, "unit": "%"}]}
{"compound": "COc1ccc(C2(c3ccc(O)cc3)C(c3ccccc3)C2(Cl)Cl)cc1", "note": "(stereo in doubt; 6c)", "values": [{"measurement": "Activity", "setting": "[1]", "result": 18, "unit": "%"}, {"measurement": "Activity", "setting": "[3]", "result": 28, "unit": "%"}, {"measurement": "Activity", "setting": "[5]", "result": 22, "unit": "%"}]}
{"compound": "COc1ccc(C2(c3ccccc3)C(c3ccccc3)C2(Cl)Cl)cc1", "note": "(configuration not stated)", "values": [{"measurement": "Activity", "setting": "[1]", "result": 49, "unit": "%"}, {"measurement": "Activity", "setting": "[3]", "result": 22, "unit": "%"}, {"measurement": "inhibition", "setting": "[4]", "result": 6.1, "unit": "%"}, {"measurement": "Activity", "setting": "[5]", "result": 33, "unit": "%"}]}
{"compound": "COc1ccc(C2C(Cl)(Cl)C2(c2ccc(OC)cc2)c2ccc(OCc3ccccc3)cc2)cc1", "note": "(configuration not stated)", "values": [{"measurement": "Activity", "setting": "[1]", "result": 49, "unit": "%"}, {"measurement": "Activity", "setting": "[2]", "result": 2, "unit": "%"}, {"measurement": "Activity", "setting": "[5]", "result": 2, "unit": "%"}, {"measurement": "Activity", "setting": "[9]", "result": 15, "unit": "%"}]}
{"compound": "COc1ccc(C2(c3ccc(OCCN(C)C)cc3)C(c3ccccc3)C2(Cl)Cl)cc1", "note": "(configuration not stated)", "values": [{"measurement": "Activity", "setting": "[1]", "result": 42, "unit": "%"}, {"measurement": "Activity", "setting": "[2]", "result": 6, "unit": "%"}, {"measurement": "Activity", "setting": "[3]", "result": 33, "unit": "%"}, {"measurement": "Activity", "setting": "[5]", "result": 53, "unit": "%"}, {"measurement": "Activity", "setting": "[6]", "result": -10, "unit": "%"}]}
{"compound": "ClC1(Cl)C(c2ccccc2)C1(c1ccccc1)c1ccccc1", "note": "(configuration not stated)", "values": [{"measurement": "Activity", "setting": "[1]", "result": 3, "unit": "%"}, {"measurement": "Activity", "setting": "[3]", "result": 11, "unit": "%"}, {"measurement": "RBA", "setting": "[10]", "result": 0.1, "unit": "%"}, {"measurement": "Activity", "setting": "[5]", "result": 13, "unit": "%"}]}
{"compound": "COc1ccc(C2=C(Cl)C(c3ccc(OC)cc3)c3cc(OC)ccc32)cc1", "note": "(configuration not stated)", "values": [{"measurement": "Activity", "setting": "[1]", "result": -6, "unit": "%"}, {"measurement": "Activity", "setting": "[3]", "result": 27, "unit": "%"}, {"measurement": "Activity", "setting": "[5]", "result": 28, "unit": "%"}]}
{"compound": "ClC1(Cl)C(c2ccccc2)C1c1ccccc1", "note": "(configuration not stated)", "values": [{"measurement": "Activity", "setting": "[11]", "result": 28, "unit": "%"}, {"measurement": "Activity", "setting": "[12]", "result": 58, "unit": "%"}, {"measurement": "Activity", "setting": "[13]", "result": 42, "unit": "%"}]}
{"compound": "CC/C(=C(\\c1ccccc1)c1ccc(OCCN(C)C)cc1)c1ccccc1", "note": "[TAMOXIFEN]", "values": [{"measurement": "Activity", "setting": "[1]", "result": 0, "unit": "%"}, {"measurement": "Activity", "setting": "[3]", "result": 4, "unit": "%"}, {"measurement": "Activity", "setting": "[5]", "result": -12, "unit": "%"}]}
